We go through 34 molecules from ChEMBL document CHEMBL3046033, “Design, synthesis, crystal structure analysis, and insecticidal evaluation of phenylazoneonicotinoids” (2011).

The first assay relates to Aphis craccivora. In words: Insecticidal activity against Aphis craccivora (cowpea aphid) assessed as mortality at 125 mg/L after 24 hr by leaf-dip method. It is filed as functional. The procedure, abridged: (§1)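 Test solutions were made by dissolving compounds in N,N-dimethylformamide and diluting with water containing Triton X-100 (0.1 mg/L), giving a series of 500.0, 250.0 and 125.0 mg/L plus other concentrations for the cowpea aphid (Aphis craccivora) bioassay.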
Broadly, the mortality is the share of the test organisms that died. As for `COc1ccccc1/N=N/C(=C1/NCCN1Cc1ccc(Cl)nc1)[N+](=O)[O-]`, the mortality at 125 µg/mL was 35.5%.

On to `COc1cccc(OC)c1/N=N/C(=C1/NCCN1Cc1ccc(Cl)nc1)[N+](=O)[O-]`, for which the mortality at 125 µg/mL was 100%.

For the molecule `Cc1cccc(C)c1/N=N/C(=C1/NCCN1Cc1cnc(Cl)s1)[N+](=O)[O-]`, the mortality at 125 µg/mL turned out to be 100%.

As for `Cc1cc(C)c(/N=N/C(=C2/NCCN2Cc2cnc(Cl)s2)[N+](=O)[O-])c(C)c1`, the mortality at 125 µg/mL was 100%.

Turning to `CCc1cccc(CC)c1/N=N/C(=C1/NCCN1Cc1cnc(Cl)s1)[N+](=O)[O-]`, the mortality at 125 µg/mL came out at 100%.

As for `COc1cccc(OC)c1/N=N/C(=C1/NCCN1Cc1cnc(Cl)s1)[N+](=O)[O-]`, the mortality at 125 µg/mL came to 100%.

As to `O=[N+]([O-])C(/N=N/c1ccc(F)cc1)=C1\NCCN1Cc1ccc(Cl)nc1`, the mortality at 125 µg/mL came out at 100%.

Take `Cc1cccc(C)c1/N=N/C(=C1/NCCN1Cc1ccc(Cl)nc1)[N+](=O)[O-]`: the mortality at 125 µg/mL was 100%.

In the case of `Cc1cc(C)c(/N=N/C(=C2/NCCN2Cc2ccc(Cl)nc2)[N+](=O)[O-])c(C)c1`, the mortality at 125 µg/mL was 100%.

With `CCc1cccc(C)c1/N=N/C(=C1/NCCN1Cc1ccc(Cl)nc1)[N+](=O)[O-]`, the mortality at 125 µg/mL came to 100%.

For the molecule `CCc1cccc(CC)c1/N=N/C(=C1/NCCN1Cc1ccc(Cl)nc1)[N+](=O)[O-]`, the mortality at 125 µg/mL amounted to 100%.

In the case of `CC(C)c1cccc(C(C)C)c1/N=N/C(=C1/NCCN1Cc1ccc(Cl)nc1)[N+](=O)[O-]`, the mortality at 125 µg/mL came to 100%.

`O=[N+]([O-])/N=C1\NCCN1Cc1ccc(Cl)nc1` [IMIDACLOPRID]: the mortality at 125 µg/mL was 100%.

A further assay concerns Aphis craccivora. In words: Insecticidal activity against Aphis craccivora (cowpea aphid) assessed as mortality after 24 hr by leaf-dip method. It is filed as functional. The procedure, abridged: as §1
As usually defined, the LC50 is the concentration that kills 50% of the test population. With `COc1cccc(OC)c1/N=N/C(=C1/NCCN1Cc1ccc(Cl)nc1)[N+](=O)[O-]`, the LC50 turned out to be 9.9 µM.

`Cc1cccc(C)c1/N=N/C(=C1/NCCN1Cc1cnc(Cl)s1)[N+](=O)[O-]`: the LC50 stood at 3.5 µM.

For the molecule `CCc1cccc(CC)c1/N=N/C(=C1/NCCN1Cc1cnc(Cl)s1)[N+](=O)[O-]`, the LC50 was 11.8 µM.

`COc1cccc(OC)c1/N=N/C(=C1/NCCN1Cc1cnc(Cl)s1)[N+](=O)[O-]`: the LC50 came out at 14.6 µM.

As for `O=[N+]([O-])C(/N=N/c1ccc(F)cc1)=C1\NCCN1Cc1ccc(Cl)nc1`, the LC50 stood at 37.2 µM.

For the molecule `Cc1cccc(C)c1/N=N/C(=C1/NCCN1Cc1ccc(Cl)nc1)[N+](=O)[O-]`, the 50% lethal concentration (LC50) stood at 4.26 µM.

On to `Cc1cc(C)c(/N=N/C(=C2/NCCN2Cc2ccc(Cl)nc2)[N+](=O)[O-])c(C)c1`, for which the LC50 is 4.99 µM.

As for `CCc1cccc(C)c1/N=N/C(=C1/NCCN1Cc1ccc(Cl)nc1)[N+](=O)[O-]`, the LC50 was 3.74 µM.

For `CCc1cccc(CC)c1/N=N/C(=C1/NCCN1Cc1ccc(Cl)nc1)[N+](=O)[O-]`, the median lethal concentration (LC50) stood at 2.8 µM.

Consider `CC(C)c1cccc(C(C)C)c1/N=N/C(=C1/NCCN1Cc1ccc(Cl)nc1)[N+](=O)[O-]`, for which the 50% lethal concentration (LC50) is 13.8 µM.

As to `O=[N+]([O-])/N=C1\NCCN1Cc1ccc(Cl)nc1` [IMIDACLOPRID], the LC50 was 35 µM.

Another assay has as its system Aphis craccivora. In words: Insecticidal activity against Aphis craccivora (cowpea aphid) assessed as mortality at 250 mg/L after 24 hr by leaf-dip method. It is filed as functional. The procedure, abridged:
as §1
In the case of `COc1ccccc1/N=N/C(=C1/NCCN1Cc1ccc(Cl)nc1)[N+](=O)[O-]`, the mortality at 250 µg/mL came to 76%.

As to `COc1cccc(OC)c1/N=N/C(=C1/NCCN1Cc1ccc(Cl)nc1)[N+](=O)[O-]`, the mortality at 250 µg/mL was 100%.

In the case of `Cc1cccc(C)c1/N=N/C(=C1/NCCN1Cc1cnc(Cl)s1)[N+](=O)[O-]`, the mortality at 250 µg/mL was found to be 100%.

Take `Cc1cc(C)c(/N=N/C(=C2/NCCN2Cc2cnc(Cl)s2)[N+](=O)[O-])c(C)c1`: the mortality at 250 µg/mL is 100%.

Consider `CCc1cccc(CC)c1/N=N/C(=C1/NCCN1Cc1cnc(Cl)s1)[N+](=O)[O-]`, for which the mortality at 250 µg/mL worked out at 100%.

For `COc1cccc(OC)c1/N=N/C(=C1/NCCN1Cc1cnc(Cl)s1)[N+](=O)[O-]`, the mortality at 250 µg/mL is 100%.

As to `O=[N+]([O-])C(/N=N/c1ccc(F)cc1)=C1\NCCN1Cc1ccc(Cl)nc1`, the mortality at 250 µg/mL came out at 100%.

Regarding `Cc1cccc(C)c1/N=N/C(=C1/NCCN1Cc1ccc(Cl)nc1)[N+](=O)[O-]`, the mortality at 250 µg/mL is 100%.

For `Cc1cc(C)c(/N=N/C(=C2/NCCN2Cc2ccc(Cl)nc2)[N+](=O)[O-])c(C)c1`, the mortality at 250 µg/mL was 100%.

Regarding `CCc1cccc(C)c1/N=N/C(=C1/NCCN1Cc1ccc(Cl)nc1)[N+](=O)[O-]`, the mortality at 250 µg/mL was determined as 100%.

With `CCc1cccc(CC)c1/N=N/C(=C1/NCCN1Cc1ccc(Cl)nc1)[N+](=O)[O-]`, the mortality at 250 µg/mL turned out to be 100%.

As to `CC(C)c1cccc(C(C)C)c1/N=N/C(=C1/NCCN1Cc1ccc(Cl)nc1)[N+](=O)[O-]`, the mortality at 250 µg/mL was determined as 100%.

On to `O=[N+]([O-])/N=C1\NCCN1Cc1ccc(Cl)nc1` [IMIDACLOPRID], for which the mortality at 250 µg/mL came to 100%.

A further assay has as its system Aphis craccivora. The experiment in a line: Insecticidal activity against Aphis craccivora (cowpea aphid) assessed as mortality at 500 mg/L after 24 hr by leaf-dip method. It is filed as functional. The procedure, abridged: as §1
For `COc1ccccc1/N=N/C(=C1/NCCN1Cc1ccc(Cl)nc1)[N+](=O)[O-]`, the mortality at 500 µg/mL was 91%.

Take `COc1cccc(OC)c1/N=N/C(=C1/NCCN1Cc1ccc(Cl)nc1)[N+](=O)[O-]`: the mortality at 500 µg/mL came to 100%.

For `O=[N+]([O-])C(/N=N/c1ccc([N+](=O)[O-])cc1)=C1\NCCN1Cc1cnc(Cl)s1`, the mortality at 500 µg/mL was 12.1%.

As for `O=[N+]([O-])C(/N=N/c1c(Cl)cccc1Cl)=C1\NCCN1Cc1cnc(Cl)s1`, the mortality at 500 µg/mL was found to be 18.2%.

On to `Cc1cccc(/N=N/C(=C2/NCCN2Cc2cnc(Cl)s2)[N+](=O)[O-])c1C`, for which the mortality at 500 µg/mL was 61.7%.

With `Cc1cccc(C)c1/N=N/C(=C1/NCCN1Cc1cnc(Cl)s1)[N+](=O)[O-]`, the mortality at 500 µg/mL was 100%.

For `Cc1cc(C)c(/N=N/C(=C2/NCCN2Cc2cnc(Cl)s2)[N+](=O)[O-])c(C)c1`, the mortality at 500 µg/mL worked out at 100%.

In the case of `CCc1cccc(CC)c1/N=N/C(=C1/NCCN1Cc1cnc(Cl)s1)[N+](=O)[O-]`, the mortality at 500 µg/mL stood at 100%.

As to `COc1ccc(/N=N/C(=C2/NCCN2Cc2cnc(Cl)s2)[N+](=O)[O-])cc1`, the mortality at 500 µg/mL is 11.8%.

For the molecule `COc1cccc(OC)c1/N=N/C(=C1/NCCN1Cc1cnc(Cl)s1)[N+](=O)[O-]`, the mortality at 500 µg/mL worked out at 100%.

For `O=[N+]([O-])C(/N=N/c1ccccc1)=C1\NCCN1Cc1ccc(Cl)nc1`, the mortality at 500 µg/mL was determined as 31.2%.

Take `O=[N+]([O-])C(/N=N/c1ccc(F)cc1)=C1\NCCN1Cc1ccc(Cl)nc1`: the mortality at 500 µg/mL is 100%.

Turning to `O=[N+]([O-])C(/N=N/c1ccccc1F)=C1\NCCN1Cc1ccc(Cl)nc1`, the mortality at 500 µg/mL turned out to be 13%.

Take `O=[N+]([O-])C(/N=N/c1ccc(F)cc1F)=C1\NCCN1Cc1ccc(Cl)nc1`: the mortality at 500 µg/mL amounted to 12.2%.

Consider `O=[N+]([O-])C(/N=N/c1cccc(F)c1F)=C1\NCCN1Cc1ccc(Cl)nc1`, for which the mortality at 500 µg/mL was determined as 25.1%.

With `O=[N+]([O-])C(/N=N/c1ccc(F)c(Cl)c1)=C1\NCCN1Cc1ccc(Cl)nc1`, the mortality at 500 µg/mL is 8.6%.

`O=[N+]([O-])C(/N=N/c1ccccc1Cl)=C1\NCCN1Cc1ccc(Cl)nc1`: the mortality at 500 µg/mL was found to be 7.1%.

Take `O=[N+]([O-])C(/N=N/c1c(Cl)cccc1Cl)=C1\NCCN1Cc1ccc(Cl)nc1`: the mortality at 500 µg/mL turned out to be 6.5%.

Take `O=[N+]([O-])C(/N=N/c1ccc(Br)cc1)=C1\NCCN1Cc1ccc(Cl)nc1`: the mortality at 500 µg/mL is 58.3%.

On to `O=[N+]([O-])C(/N=N/c1ccccc1I)=C1\NCCN1Cc1ccc(Cl)nc1`, for which the mortality at 500 µg/mL stood at 0%.

Take `O=[N+]([O-])C(/N=N/c1ccc([N+](=O)[O-])cc1)=C1\NCCN1Cc1ccc(Cl)nc1`: the mortality at 500 µg/mL stood at 4.7%.

Consider `O=[N+]([O-])C(/N=N/c1ccccc1[N+](=O)[O-])=C1\NCCN1Cc1ccc(Cl)nc1`, for which the mortality at 500 µg/mL came out at 8.2%.

`Cc1ccccc1/N=N/C(=C1/NCCN1Cc1ccc(Cl)nc1)[N+](=O)[O-]`: the mortality at 500 µg/mL is 52.5%.

On to `Cc1ccc(/N=N/C(=C2/NCCN2Cc2ccc(Cl)nc2)[N+](=O)[O-])cc1`, for which the mortality at 500 µg/mL stood at 56.6%.

Consider `Cc1ccc(/N=N/C(=C2/NCCN2Cc2ccc(Cl)nc2)[N+](=O)[O-])cc1C`, for which the mortality at 500 µg/mL is 19.7%.

`Cc1cccc(/N=N/C(=C2/NCCN2Cc2ccc(Cl)nc2)[N+](=O)[O-])c1C`: the mortality at 500 µg/mL amounted to 73.3%.

Take `Cc1cccc(C)c1/N=N/C(=C1/NCCN1Cc1ccc(Cl)nc1)[N+](=O)[O-]`: the mortality at 500 µg/mL is 100%.

As to `Cc1cc(C)c(/N=N/C(=C2/NCCN2Cc2ccc(Cl)nc2)[N+](=O)[O-])c(C)c1`, the mortality at 500 µg/mL is 100%.

Regarding `Cc1cc(C(F)(C(F)(F)F)C(F)(F)F)cc(C)c1/N=N/C(=C1/NCCN1Cc1ccc(Cl)nc1)[N+](=O)[O-]`, the mortality at 500 µg/mL was found to be 12.2%.

Regarding `CCc1cccc(C)c1/N=N/C(=C1/NCCN1Cc1ccc(Cl)nc1)[N+](=O)[O-]`, the mortality at 500 µg/mL was found to be 100%.

As to `CCc1cccc(CC)c1/N=N/C(=C1/NCCN1Cc1ccc(Cl)nc1)[N+](=O)[O-]`, the mortality at 500 µg/mL was 100%.

In the case of `CC(C)c1cccc(C(C)C)c1/N=N/C(=C1/NCCN1Cc1ccc(Cl)nc1)[N+](=O)[O-]`, the mortality at 500 µg/mL was 100%.

As for `COc1ccc(/N=N/C(=C2/NCCN2Cc2ccc(Cl)nc2)[N+](=O)[O-])cc1`, the mortality at 500 µg/mL is 47.5%.

Consider `O=[N+]([O-])/N=C1\NCCN1Cc1ccc(Cl)nc1` [IMIDACLOPRID], for which the mortality at 500 µg/mL came to 100%.
